Results on 27 compounds are retold here after ChEMBL document CHEMBL1921780, “Novel 3-nitro-1H-1,2,4-triazole-based aliphatic and aromatic amines as anti-chagasic agents” (J Med Chem, 2011).

Data set [1] can be described thus: Selectivity index, ratio of IC50 for rat L6 cells to IC50 for Trypanosoma cruzi Tulahuen C4. The settings on record: L6 cells versus Trypanosoma cruzi Tulahuen C4, read-out: Ratio IC50. The format is toxicity, cell-based. The essentials:
(§1)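 Selectivity index is the L6 myoblast IC50 divided by the IC50 for each parasite. L. donovani was tested as axenic amastigotes. Both IC50s came from 96-well dose-response screens fitted by linear regression of sigmoidal curves.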

In data set [2] the test system is Trypanosoma cruzi. Put plainly: Antitrypanosomal activity against amastigotes of Trypanosoma cruzi Tulahuen C4 infected in rat L6 cells after 72 hrs by alamar blue assay. The conditions noted are these: Tulahuen C4, L6, 72 h.
A short description of data set [3]: Selectivity index, ratio of IC50 for rat L6 cells to IC50 for Leishmania donovani MHOM-ET-67/L82. The format is toxicity, cell-based. The conditions noted are these: L6 cells versus Leishmania donovani MHOM-ET-67/L82, read-out: Ratio IC50. The essentials: as §1
Data set [4] in a line: Selectivity index, ratio of IC50 for rat L6 cells to IC50 for Trypanosoma brucei rhodesiense STIB 900. The format is toxicity, cell-based. The conditions noted are these: L6 cells versus Trypanosoma brucei rhodesiense STIB 900, read-out: Ratio IC50. The essentials:
as §1

Data set [5] has as its system Trypanosoma brucei rhodesiense. Put plainly: Antitrypanosomal activity against blood stream form of Trypanosoma brucei rhodesiense STIB 900 […] after 72 hrs by alamar blue assay. The conditions noted are these: STIB 900, 72 h. The data set is classed as functional, organism-based.
Another data set concerns Leishmania donovani. Put plainly: Antileishmanial activity against Leishmania donovani MHOM-ET-67/L82 axenic amastigotes after 72 hrs by alamar blue assay. The settings on record: MHOM-ET-67/L82, 72 h. A general note: Resazurin is reduced to fluorescent resorufin, in cell work by metabolically active cells.
The next data set has as its system L6. Briefly: Cytotoxicity against rat L6 cells after 72 hrs by alamar blue assay. The format is cell-based. The settings on record: L6, 72 h. The essentials:
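Run in 96-well plates with a compound dose series. T. cruzi was tested as amastigotes inside infected L6 rat skeletal myoblasts. Uninfected L6 cells were used for cytotoxicity. IC50 was obtained by linear regression from sigmoidal dose–inhibition curves.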

Data set [6] can be described thus: Dissociation constant, pKa of the compound. The data set is classed as physicochemical.
Data set [7] concerns Trypanosoma cruzi. Put plainly: Ratio of benznidazole IC50 to compound IC50 for Trypanosoma cruzi Tulahuen C4 infected in rat L6 cells after 72 hrs by alamar blue assay. The data set is classed as functional.

With `O=[N+]([O-])c1nccn1CCCCNc1nc(-c2ccccc2)nc(Cl)c1-c1ccccc1`, the selectivity ratio in [1], in data set [3] and in data set [4] was 1 in each case. Further, the IC50 (in general, the concentration needed to halve the response being measured) in the data set on Trypanosoma cruzi [2] came out at 9.67 µM; in data set [5], 15.5 µM; in the data set on Leishmania donovani, 12.4 µM; with L6 it was 11.7 µM.
`Cl.O=[N+]([O-])c1ncn(CCCNCc2ccc3ccc(Cl)cc3n2)n1`: the pKa (in general, the negative logarithm of the acid dissociation constant) in [6] came out at 8.76. Also, the selectivity ratio turned out to be 460 in [1], 2 in data set [3] and 136 in data set [4]. Further, the IC50 in the data set with Trypanosoma cruzi [2] was determined as 0.311 µM; in data set [5] it was 1.05 µM; with Leishmania donovani it was 63.8 µM; with L6 it was 143 µM. The “Ratio IC50” value in the data set with Trypanosoma cruzi [7] is listed as 4.3.
As for `O=C1C(Cl)=C(NCCCn2ccnc2[N+](=O)[O-])C(=O)c2ccccc21`, the IC50 was 30.1 µM in the data set with Trypanosoma cruzi [2], 0.621 µM in [5], 0.516 µM with Leishmania donovani and 3.91 µM with L6. Also, the selectivity ratio in data set [3] turned out to be 8; in data set [4], 6.
For the compound `O=[N+]([O-])c1nccn1CCCNCc1cc(C(F)(F)F)cc(C(F)(F)F)c1`, the selectivity ratio in data set [1] was 6; in data set [3], less than 2; in data set [4], 10. For the same compound, the IC50 with Trypanosoma cruzi [2] was 24.5 µM; in data set [5], 13.8 µM; in the data set with Leishmania donovani, greater than 69.4 µM; in the data set on L6, 140 µM.
`O=[N+]([O-])c1nccn1CCCN(Cc1cccc(C(F)(F)F)c1)Cc1cccc(C(F)(F)F)c1`: the selectivity ratio worked out at 10 in [1], 19 in data set [3] and 4 in data set [4]. For the same compound, the IC50 in the data set on Trypanosoma cruzi [2] was 8.02 µM; in data set [5], 21.6 µM; with Leishmania donovani it was 4.27 µM; in the data set with L6, 79.6 µM.
Regarding `Cl.O=[N+]([O-])c1ncn(CCCCNc2ccnc3cccnc23)n1`, in data set [6], the pKa is 6.81. The selectivity ratio in data set [1] came to 208; in data set [4] it was 220. In addition, the IC50 with Trypanosoma cruzi [2] was 0.46 µM; in data set [5] it was 0.435 µM; in the data set on Leishmania donovani it was greater than 276 µM; with L6, 95.8 µM. The “Ratio IC50” value in the data set with Trypanosoma cruzi [7] came out at 2.9.
Consider `O=C1C(Cl)=C(NCCCn2cnc([N+](=O)[O-])n2)C(=O)c2ccccc21`, for which the IC50 in the data set with Trypanosoma cruzi [2] came to 15.6 µM; in data set [5] it was 0.882 µM; in the data set on Leishmania donovani, 6.53 µM; in the data set on L6 it was 7.16 µM. The selectivity ratio was 1 in data set [3] and 8 in [4].
Turning to `COc1cc2nc(Cl)nc(NCCCCn3ccnc3[N+](=O)[O-])c2cc1OC`, the selectivity ratio was 17 in [1], 5 in data set [3] and 7 in data set [4]. The IC50 was 0.968 µM in the data set on Trypanosoma cruzi [2], 2.26 µM in [5], 3.63 µM in the data set with Leishmania donovani and 16.5 µM in the data set on L6.
In the case of `O=[N+]([O-])c1ncn(CCCN(Cc2cc(C(F)(F)F)cc(C(F)(F)F)c2)Cc2cc(C(F)(F)F)cc(C(F)(F)F)c2)n1`, the selectivity ratio in [1] is 40; in data set [3], 16; in [4] it was 10. Besides, the IC50 worked out at 1.96 µM with Trypanosoma cruzi [2], 8.17 µM in [5], 4.87 µM with Leishmania donovani and 78.8 µM with L6.
As for `Cc1nc(C(F)(F)F)nc(NCCCn2ccnc2[N+](=O)[O-])c1C`, the selectivity ratio in data set [1] is greater than 55; in [3], greater than 12; in [4], greater than 16. In addition, the IC50 is 4.28 µM in the data set with Trypanosoma cruzi [2], 15.2 µM in data set [5], 20.1 µM in the data set with Leishmania donovani and greater than 236 µM in the data set on L6.
Consider `O=[N+]([O-])c1nccn1CCCNCc1ccc2cc(Br)ccc2n1`, for which the values for the selectivity ratio in data set [1], in data set [3] and in [4] were 23, 2 and 16, respectively. Also, the IC50 with Trypanosoma cruzi [2] was 6.05 µM; in data set [5], 8.56 µM; with Leishmania donovani it was 80.3 µM; in the data set with L6, 137 µM.
As for `Cc1cc(NCCCn2ccnc2[N+](=O)[O-])nc(N)n1`, the selectivity ratio was greater than 41 in data set [1] and greater than 28 in data set [4]. Also, the half-inhibitory concentration (IC50) with Trypanosoma cruzi [2] is 7.08 µM; in data set [5], 10.3 µM; in the data set on Leishmania donovani, greater than 95.7 µM; with L6, greater than 287 µM.
Regarding `COc1ccc2nc3cc(Cl)ccc3c(NCCCCn3cnc([N+](=O)[O-])n3)c2c1`, the pKa in [6] was determined as 8.84. The selectivity ratio turned out to be 66 in [1], 1 in [3] and 74 in data set [4]. The IC50 in the data set with Trypanosoma cruzi [2] worked out at 0.151 µM; in data set [5], 0.134 µM; with Leishmania donovani, 10.2 µM; with L6, 9.94 µM.
As to `O=[N+]([O-])c1nccn1CCNc1c2ccccc2nc2ccccc12`, the IC50 is 0.996 µM in the data set with Trypanosoma cruzi [2], 0.996 µM in data set [5], 9.09 µM with Leishmania donovani and 0.308 µM in the data set with L6.
As for `Clc1ccc2c(NCCCCn3cncn3)ccnc2c1`, the selectivity ratio was greater than 3 in data set [1] and greater than 14 in [4]. Also, the IC50 in the data set on Trypanosoma cruzi [2] is 92.1 µM; in data set [5] it was 21.8 µM; with Leishmania donovani, greater than 298 µM; in the data set on L6, greater than 298 µM.
Consider `Cc1cc(NCCCn2cnc([N+](=O)[O-])n2)nc(N)n1`, for which the selectivity ratio in data set [1] was greater than 8; in data set [4] it was greater than 131. The half-maximal inhibitory concentration (IC50) in the data set with Trypanosoma cruzi [2] was 33.7 µM; in data set [5], 2.19 µM; in the data set with Leishmania donovani it was greater than 95.4 µM; with L6 it was greater than 286 µM.
For the compound `Cc1cc(NCCCCn2ccnc2[N+](=O)[O-])nc(N)n1`, the selectivity ratio in [1] is greater than 7; in data set [3] it was greater than 3; in data set [4], greater than 23. In addition, the IC50 in the data set on Trypanosoma cruzi [2] was 41.8 µM; in data set [5], 11.8 µM; with Leishmania donovani, 98.1 µM; in the data set on L6, greater than 275 µM.
Regarding `FC(F)(F)c1cc(CNCCCCn2cncn2)cc(C(F)(F)F)c1`, the selectivity ratio in data set [1] was greater than 2; in data set [3] it was greater than 1; in [4], greater than 7. In addition, the IC50 with Trypanosoma cruzi [2] was 123 µM; in data set [5], 32.3 µM; with Leishmania donovani it was 172 µM; with L6, greater than 224 µM.
Consider `Cc1nc(NCCCn2ccnc2[N+](=O)[O-])c2ccccc2n1`, for which the figures for the selectivity ratio in data set [1] and in [4] were 15 and 9, respectively. The IC50 with Trypanosoma cruzi [2] was determined as 2.1 µM; in data set [5], 3.46 µM; in the data set on Leishmania donovani, 68.3 µM; in the data set with L6 it was 31.6 µM.
For the compound `O=[N+]([O-])c1nccn1CCCN(Cc1ccc2cc(Br)ccc2n1)Cc1ccc2cc(Br)ccc2n1`, the selectivity ratio came to 20 in [1], 5 in [3] and 7 in [4]. For the same compound, the IC50 was 4.67 µM with Trypanosoma cruzi [2], 14.2 µM in data set [5], 18.7 µM with Leishmania donovani and 93.6 µM in the data set on L6.
In the case of `O=[N+]([O-])c1nccn1CCCNc1ccnc2cc(Cl)ccc12`, the selectivity ratio in [1] stood at 24; in data set [4], 18. Besides, the IC50 in the data set on Trypanosoma cruzi [2] was found to be 1.04 µM; in data set [5] it was 1.4 µM; in the data set with Leishmania donovani it was 54.4 µM; with L6 it was 24.9 µM.
`O=[N+]([O-])c1nccn1CCCN1CCN(Cc2ccc(C(F)(F)F)cc2)CC1`: the selectivity ratio in data set [1] was greater than 9; in data set [4], greater than 13. Moreover, the IC50 in the data set with Trypanosoma cruzi [2] was 20.7 µM; in data set [5], 15.3 µM; in the data set on Leishmania donovani, greater than 191 µM; in the data set on L6 it was greater than 191 µM.
Consider `O=[N+]([O-])c1nccn1CCCCNc1ccnc2cc(Cl)ccc12`, for which the selectivity ratio in data set [1] amounted to 19; in data set [3], 2; in data set [4] it was 36. The IC50 with Trypanosoma cruzi [2] was found to be 3.51 µM; in data set [5] it was 1.87 µM; in the data set on Leishmania donovani it was 39.1 µM; with L6 it was 66.8 µM.
As to `O=[N+]([O-])c1nccn1CCCCNc1nc(-c2ccccc2)nc2ccccc12`, the selectivity ratio worked out at 9 in data set [1], 5 in data set [3] and 12 in data set [4]. For the same compound, the IC50 amounted to 3.63 µM with Trypanosoma cruzi [2], 2.76 µM in data set [5], 6.17 µM in the data set with Leishmania donovani and 32.5 µM in the data set with L6.
`O=[N+]([O-])c1nccn1CCCCNc1c2ccccc2nc2ccccc12`: the selectivity ratio in [1] worked out at 2; in [4], 3. Besides, the IC50 in the data set with Trypanosoma cruzi [2] worked out at 0.926 µM; in [5], 0.601 µM; in the data set with Leishmania donovani it was 14.8 µM; with L6 it was 1.68 µM.
`Nc1nc(N)nc(Nc2ccc([As]3SCC(CO)S3)cc2)n1` (stereo not given) [MELARSOPROL]: the half-maximal inhibitory concentration (IC50) in data set [5] was 0.01 µM.
For the compound `O=[N+]([O-])c1nccn1CCCN(Cc1ccc(C(F)(F)F)cc1)Cc1ccc(C(F)(F)F)cc1`, the selectivity ratio in data set [1] is greater than 46; in [3], greater than 27; in [4] it was greater than 7. Moreover, the IC50 in the data set on Trypanosoma cruzi [2] is 3.77 µM; in data set [5], 23 µM; with Leishmania donovani, 6.49 µM; in the data set with L6 it was greater than 172 µM.
